# Test results reported in PubChem BioAssay.
# Active and inactive are the calls of the source.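 Rule for the calls, unless noted: active = inhibition above 20% together with a positive visual image hit; inconclusive = visual image hit but inhibition not above 20%; inactive = no visual image hit.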
# How the values were obtained:
# [1] = inhibitors of TNFa-induced NFkB p65 translocation, primary screen, imaging, HUVEC, MLSMR starter and 10KST1 sets (AID 438); details: HUVEC TNFa-induced p65 nuclear translocation; cell count: measured here: nuclei count (cytotoxicity indicator), at 2.08 µM; inhibition: at 2 µM, stronger effect = higher value, 0% TNFa-plus-vehicle, 100% no-TNFa wells;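 note: compound added about 3h40 before a 20 min TNFalpha stimulation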;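 for inhibition: signal is the nuclear over cytoplasmic p65 intensity ratio per well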
# [2] = inhibitors of mutant huntingtin aggregation, primary screen, imaging, exon1htt(103Q)mCFP cells, high-content imaging (AID 483;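 active = visual image review flags a hit and inhibition of aggregation exceeds 20%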;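 note: compound exposure lasted 3 days before fixation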;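 for nuclei count: percent of the per-plate median nuclei count of sample wells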); details: exon1htt(103Q)mCFP cell line, aggregate imaging, at 2 µM; inhibition of aggregation: stronger effect = higher value; nuclei count: measured here: cell count, toxicity
# [3] = inhibitors of E-selectin induction by TNFa, primary screen, imaging, HUVEC, immunofluorescence, MLSMR starter and 10KST1 sets (AID 487;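 active = visually confirmed hit in the image check and inhibition above 20%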;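 for inhibition: signal is fraction of cell area covered by stained E-selectin grains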;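 for nuclei count: 100% = median nuclei count of all wells on the same plate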); details: HUVEC TNFalpha-induced E-selectin immunofluorescence imaging, at 2 µM; inhibition: stronger effect = higher value; nuclei count: measured here: cell number, toxicity
# [4] = target: Voltage-gated potassium channel subunit beta-2 (Rattus norvegicus) (UniProt P62483); assay: KvBeta enzyme negative modulators, primary screen, biochemical, NADPH fluorescence (AID 622;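 active = fluorescence slope higher than the sample average by over 3 SD, cut at about -0.22 in these data, passing the limit was not always enough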;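 note: slope of raw intensity against log time taken from 70 to 1610 s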); details: recombinant KvBeta, 4-cyanobenzaldehyde reduction, at 10 µM, stronger effect = higher value
# Chain of Voltage-gated potassium channel subunit beta-2 (Rattus norvegicus) (P62483 whole entry, looked up): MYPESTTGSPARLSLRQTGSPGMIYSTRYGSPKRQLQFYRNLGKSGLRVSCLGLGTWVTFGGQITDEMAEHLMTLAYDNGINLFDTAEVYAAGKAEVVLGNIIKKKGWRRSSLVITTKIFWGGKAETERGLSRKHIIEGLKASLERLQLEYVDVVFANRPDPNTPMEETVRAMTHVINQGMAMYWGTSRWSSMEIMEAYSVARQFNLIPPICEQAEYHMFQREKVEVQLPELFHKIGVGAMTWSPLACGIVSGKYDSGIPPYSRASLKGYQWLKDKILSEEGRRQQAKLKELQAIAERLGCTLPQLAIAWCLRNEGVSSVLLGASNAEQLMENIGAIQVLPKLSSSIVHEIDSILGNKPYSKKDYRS
# [5] = target: Voltage-gated potassium channel subunit beta-2 (Rattus norvegicus) (UniProt P62483); assay: KvBeta positive modulators, primary screen, biochemical, NADPH fluorescence (AID 623;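 active = NADPH fluorescence slope more negative than the mean of all samples by about 3 SD, 99.7% confidence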;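 note: fluorescence intensity change per second fitted from 20 to 320 s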); details: Recombinant KvBeta, NADPH fluorescence decrease slope, 10 min; at 10 µM; stronger effect = lower value
# [6] = target: Muscarinic acetylcholine receptor M4 (Homo sapiens) (UniProt P08173); assay: compounds altering M4/GIRK thallium flux, either direction, primary screen, M4 allosteric agonist project, cell-based, HEK293 M4/GIRK, BTC-AM (AID 625;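 active = fluorescence slope after compound addition differing from the mean of all tested samples at 99.7% confidence, mostly higher but some lower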;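 note: thallium influx through GIRK channels coupled to M4 in HEK293 cells with BTC-AM dye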); details: at 10 µM, actives lie on both sides
# Chain of Muscarinic acetylcholine receptor M4 (Homo sapiens) (P08173 whole entry, looked up): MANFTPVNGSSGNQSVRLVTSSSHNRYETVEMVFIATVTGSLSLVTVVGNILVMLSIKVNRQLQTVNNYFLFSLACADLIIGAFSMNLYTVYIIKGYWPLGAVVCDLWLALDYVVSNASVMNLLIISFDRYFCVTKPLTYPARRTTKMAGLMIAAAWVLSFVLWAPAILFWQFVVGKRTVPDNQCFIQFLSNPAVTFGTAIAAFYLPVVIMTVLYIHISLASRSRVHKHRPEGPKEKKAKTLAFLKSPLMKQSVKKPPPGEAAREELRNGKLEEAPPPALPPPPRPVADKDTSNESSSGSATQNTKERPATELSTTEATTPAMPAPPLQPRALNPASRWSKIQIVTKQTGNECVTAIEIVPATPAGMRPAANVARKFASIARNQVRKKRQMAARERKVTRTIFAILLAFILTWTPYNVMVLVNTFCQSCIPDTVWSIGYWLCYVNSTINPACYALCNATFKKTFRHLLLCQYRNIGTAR
# How it was run: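 Assay system: HEK293 cells with M4 receptor and GIRK channels / Controls: carbachol and DMSO controls / Schedule: 1 h dye loading, 2 min kinetic read / Technique: kinetic fluorescence with BTC-AM dye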
# [7] = inhibitors of Sendai virus-induced IRF3 signaling, primary screen, TLR/RLR signaling modifier project, cell-based, Sendai virus stimulus, luciferase, 10K MLSCN set (AID 602276;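 active = inhibition at or above 50% at 10 µM; inactive = inhibition below 50%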;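 note: firefly luciferase from ISG56 promoter only with Renilla not read in this screen; 0% = Sendai virus plus DMSO and 100% = medium plus DMSO without virus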); details: HEK293 RL24 IRF3 luciferase reporter, at 10 µM, stronger effect = higher value
# [8] = inhibitors of poly I:C-induced TLR3 signaling, primary screen, cell-based, poly I:C stimulus, luciferase, 10K MLSCN set (AID 602277;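 active = inhibition of the reporter signal at or above 50%; inactive = inhibition below 50%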); details: HEK293-TLR3 RL24 IRF3 luciferase reporter, at 10 µM, stronger effect = higher value
Structure (SMILES),cell count [1],inhibition [1],inhibition of aggregation [2],nuclei count [2] [%],inhibition [3],nuclei count [3] [%],fluorescence slope [4],NADPH fluorescence slope [5],fluorescence slope [6],inhibition [7],inhibition [8]
COc1cccc(-c2cc(C(=O)Nc3c(C)nn(Cc4ccccc4)c3C)no2)c1,438,-12.2% (inactive),-6.5% (inactive),105,41.8% (inactive),87,-0.249 (inactive),-2.3e-05 (inactive),0.00831 (inactive),0.514% (inactive),-23.3% (inactive)
CCOC(=O)C1CCCN(c2nc3ccccc3nc2C(C#N)C(=O)NCc2ccccc2)C1 (centres undefined),703,9.6% (inactive),-4.3% (inactive),103,-40% (inactive),126,-0.459 (inactive),-2.8e-05 (inactive),0.00538 (inactive),7.48% (inactive),12.6% (inactive)
Cc1cc(C)n(-c2nc(C)nc3c2cnn3-c2ccccc2)n1,427,9.2% (inactive),-20.7% (inactive),97.3,-60.5% (inactive),114,-0.564 (inactive),-3.8e-05 (inactive),0.0087 (inactive),20.1% (inactive),20.4% (inactive)
CCCCOc1ccc(-c2nnn(CC(=O)NCc3ccco3)n2)cc1,457,3.9% (inactive),-61.8% (inactive),18.8,-62% (inactive),104,-0.523 (inactive),-0.000212 (inactive),0.00448 (inactive),30.6% (inactive),-15.6% (inactive)
O=C(Nc1ccc(Cl)c(Cl)c1)Nc1cc(C(=O)N2CCOCC2)ccc1N1CCCCC1,580,-17.7% (inactive),-5.4% (inactive),114,-44.8% (inactive),114,-0.441 (inactive),-7.7e-06 (inactive),0.00555 (inactive),13.7% (inactive),13.1% (inactive)
COc1cccc(-c2cc(C(F)(F)F)n3nc(N)nc3n2)c1,814,-0.8% (inactive),18.9% (inactive),90.5,31.9% (inactive),98.9,-0.449 (inactive),-5e-05 (inactive),0.00414 (inactive),6.21% (inactive),-0.814% (inactive)
O=C(NC1CCCc2ccccc21)C1CCN(S(=O)(=O)c2cnc[nH]2)CC1 (centres undefined),529,-10.3% (inactive),-6.4% (inactive),98.8,-6.8% (inactive),111,-0.566 (inactive),-2.6e-05 (inactive),0.00517 (inactive),4% (inactive),19.5% (inactive)
CCOc1ccc2[nH]c(=O)c(CN(Cc3ccccc3)C(=O)N3CCCC3)cc2c1,497,-14.1% (inactive),14.8% (inactive),67.9,54.1% (inactive),48.2,-0.475 (inactive),6.7e-06 (inactive),0.00557 (inactive),10.6% (inactive),25.9% (inactive)
COc1cccc(-n2c(SCC(=O)OC(C)C)nnc2-c2cccnc2)c1,402,-3.3% (inactive),-5.3% (inactive),96.8,-29.7% (inactive),113,-0.459 (inactive),-4.2e-05 (inactive),0.00575 (inactive),9.67% (inactive),13.7% (inactive)
Cc1c(NC(=O)C2CCCNC2=O)c(=O)n(-c2ccccc2)n1C (centres undefined),394,-2.2% (inactive),-1.6% (inactive),101,-36.5% (inactive),106,-0.495 (inactive),3.2e-05 (inactive),0.00472 (inactive),11.5% (inactive),6.36% (inactive)
Cc1ccc(C(=O)NC2CC3CCCC(C2)N3C(=O)NC2CCCCC2)cc1 (centres undefined),391,-5% (inactive),0.8% (inactive),98.7,-32.5% (inactive),80.8,-0.559 (inactive),5.4e-08 (inactive),0.00417 (inactive),-0.377% (inactive),9.12% (inactive)
COc1ccc(-n2c(SCCC(=O)O)nnc2-c2ccncc2)cc1,359,-6.2% (inactive),-2.3% (inactive),98.2,-27.4% (inactive),127,-0.56 (inactive),4e-06 (inactive),0.00569 (inactive),18% (inactive),36.6% (inactive)
C=C(C)CSc1nnc2[nH]c(=O)cc(N)n12,371,0% (inactive),31.5% (inactive),54.8,-70.9% (inactive),116,-0.458 (inactive),-6e-05 (inactive),0.00517 (inactive),15.7% (inactive),14.4% (inactive)
CCC(=O)N(Cc1cc2c(C)ccc(C)c2[nH]c1=O)C1CCCCC1,689,-5.6% (inactive),1.1% (inactive),93.2,-36.3% (inactive),100,-0.474 (inactive),-3.7e-05 (inactive),0.00636 (inactive),13.6% (inactive),25.2% (inactive)
